# Data reported in ChEMBL document CHEMBL1121782, “New monofunctional reagents for DNA as possible agents for the photochemotherapy of psoriasis: derivatives of 4,5'-dimethylangelicin” (J Med Chem, 1981).
# Columns and labels:
# [1] = Specific radioactivity of the compound.; type: ADME
# [2] = species: Mus musculus; assay: Compound was evaluated for its ability to inhibit RNA synthesis in Ehrlich ascites tumor cells by irradiation (365 nM),; type: functional
# In short: (§1)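 Ehrlich ascites tumor cells in Hank's solution (2 × 10^7 cells/mL) irradiated on ice with 1.9 × 10^-5 M compound, Philips HPW 125 lamp at 20 cm (2.02 × 10^16 quanta/s incident). 2 × 10^6 cells then pulsed 15 min at 37 °C with 1 μCi [3H]thymidine (DNA) or [3H]uridine (RNA). Acid-insoluble counts taken as % of untreated cells. D50 is the UV-A dose giving 50% inhibition. Each dose run at least in duplicate.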
# [3] = Water solubility of the compound; type: ADME; settings: for S: buffer; for solubility: water, read-out: S
# [4] = system: Nucleic Acid; assay: The compound was tested for its ability to bind to calf thymus DNA; type: nucleic-acid assay; settings: Bos taurus
# In short: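 Calf thymus DNA (hypochromicity over 40%) in water with 1.5 × 10-2 M NaCl and 1 × 10^-3 M EDTA, no irradiation. Ground-state binding by equilibrium dialysis or fluorimetric titration. r (ligand bound per nucleotide) and c (free ligand, mol/L) plotted per Scatchard. Intrinsic constant K and site size n fitted iteratively to McGhee–von Hippel by least squares until both changed by less than 1%.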
# [5] = species: Mus musculus; assay: compound was evaluated for its ability to inhibit DNA synthesis in Ehrlich ascites tumor cells by irradiation (365 nM); type: functional; in short: as §1
# [6] = species: Mus musculus; assay: Compound was evaluated for its ability to inhibit RNA synthesis in Ehrlich ascites tumor cells by irradiation (365 nM); type: functional
# In short: (§2)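 Ehrlich ascites tumour cells in Hank's solution (2 × 10^7 cells/mL) irradiated on ice with UV-A (Philips HPW 125, 20 cm; 2.02 × 10^16 quanta/s on whole sample) with 1.9 × 10^-5 M compound. Then 2 × 10^6 cells incubated 15 min at 37 °C with 1 μCi [3H]thymidine (DNA) or [3H]uridine (RNA). TCA-insoluble counts as % of untreated; D50 = UV dose giving 50% inhibition; doses ≥duplicate.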
# [7] = species: Mus musculus; assay: Compound was evaluated for its ability to inhibit DNA synthesis in Ehrlich ascites tumor cells by irradiation (365 nM); type: functional; in short: as §2
Specific radioactivity [1] [Ci/M],S [3] [M l-1],solubility [3] [µg/mL],K [4],Structure (SMILES),D50 [2] [quanta*10e-18],D50 [5] [quanta*10e-18],D50 [6] [quanta*10e-18],D50 [7] [quanta*10e-18]
0.13,0.00007,17.1,1250,Cc1oc2ccc3c(C)cc(=O)oc3c2c1CO,13.8,9.2,,
0.13,> 0.004,> 1000,16300,Cc1oc2ccc3c(C)cc(=O)oc3c2c1CN.Cl,100,100,,

# Continued, compound first:
Structure (SMILES),Specific radioactivity [1] [Ci/M],S [3] [M l-1],solubility [3] [µg/mL],K [4],D50 [2] [quanta*10e-18],D50 [5] [quanta*10e-18],D50 [6] [quanta*10e-18],D50 [7] [quanta*10e-18]
O=c1ccc2ccc3occc3c2o1 [ANGELICIN],1.59,,,,,,23.3,25
COCc1c(C)oc2ccc3c(C)cc(=O)oc3c12,0.21,0.000056,15.3,700,13.8,22.7,,
Cc1cc2c(ccc3c(C)cc(=O)oc32)o1,5.11,3.7e-05,8,1400,13.5,10.8,,
